# Results pooled from the literature.
# Lines come from different studies, so protocols differ.
# GPR84: G-protein coupled receptor 84 (GPR84, Homo sapiens, UniProt Q9NQS5)
# Peroxisome proliferator-activated receptor alpha: Peroxisome proliferator-activated receptor alpha (Rattus norvegicus, UniProt P37230)
Structure (SMILES),target,effect on,action,technique,setting,endpoint,value
C=CC(=O)Nc1cc(Nc2nccc(-c3cn(C4CC4)c4ccccc34)n2)c(OC)cc1N(C)CCN(C)C,"Epidermal growth factor receptor (EGFR, Homo sapiens, UniProt P00533)",enzyme activity,inhibitor,TR-FRET,,IC50,3.39 nM
Cc1cccc(-c2noc(-c3ccc(NC(=O)C4CC(=O)N(Cc5cccnc5)C4)cc3)n2)c1 (stereo not drawn),"Relaxin-3 receptor 1 (RXFP3, Homo sapiens, UniProt Q9NSD7)",cAMP,antagonist,TR-FRET,,IC50,4040 nM
CC(C)(C)c1ccc(CCNc2cc(=O)[nH]c(=O)[nH]2)cc1,GPR84,cAMP,agonist,,,EC50,43.7 nM
CC(=O)N[C@H]1CSSC[C@@H](C(=O)N[C@H](Cc2c[nH]c3ccccc23)C(N)=O)NC(=O)[C@H](Cc2ccccc2)NC(=O)[C@H](CCCNC(=N)N)NC1=O,"Melanocortin receptor 3 (MC3R, Homo sapiens, UniProt P41968)",ligand displacement,,radioligand,,IC50,1500 nM
O=c1cc(NCCc2cccs2)[nH]c(=O)[nH]1,GPR84,cAMP,agonist,,,EC50,191 nM
Cc1nc(-c2ccc(C(F)(F)F)cc2)sc1C(=O)NCc1ccc(OC(C)(C)C(=O)O)cc1,Peroxisome proliferator-activated receptor alpha,reporter gene,agonist,luciferase,,EC50,2200 nM
CC(C)c1nc2cc(OCCCCN3CCN(c4cccc5c4OCCN5)CC3)ccc2s1,"D(2) dopamine receptor (DRD2, Homo sapiens, UniProt P14416)",cAMP,agonist,luciferase,,EC50,2.8 nM
CN1CCN(c2ccc(Nc3ncc4cc(C#N)c(=O)n(C5CCCC5)c4n3)cc2)CC1,"Maternal embryonic leucine zipper kinase (MELK, Homo sapiens, UniProt Q14680)",enzyme activity,inhibitor,,,IC50,> 10000 nM
CCCC[C@H](NC(=O)[C@H](CO)NC(=O)[C@H](Cc1ccc(O)cc1)NC(=O)[C@H](CO)NC(C)=O)C(=O)N[C@@H](CCC(=O)O)C(=O)N[C@@H](Cc1c[nH]cn1)C(=O)N[C@@H](C)C(=O)N[C@@H](CCCNC(=N)N)C(=O)N[C@@H](Cc1c[nH]c2ccccc12)C(=O)NCC(=O)N[C@@H](CCCCN)C(=O)N1CCC[C@H]1C(=O)N[C@H](C(=O)NCC(=O)N[C@@H](CCCCN)C(=O)N[C@@H](CCCCN)C(=O)N[C@@H](CCCNC(=N)N)C(N)=O)C(C)C,"Melanocyte-stimulating hormone receptor (MC1R, Homo sapiens, UniProt Q01726)",cAMP,agonist,,,EC50,7.8 nM
CCC(C)N1CCCn2c1nc1c2c(=O)n(C)c(=O)n1C (stereo not drawn),"Adenosine receptor A3 (ADORA3, Homo sapiens, UniProt P0DMS8)",ligand displacement,,radioligand,cell membranes,Ki,> 10000 nM
Cc1cccc(Nc2cc(Cl)nc(SCC(=O)O)n2)c1C,Peroxisome proliferator-activated receptor alpha,reporter gene,agonist,luciferase,,EC50,9500 nM
Cc1cc2nc3c(=O)[nH]c(=O)nc-3n(C[C@H](O)[C@H](O)[C@H](O)COP(=O)(O)OP(=O)(O)OC[C@H]3O[C@@H](n4cnc5c(N)ncnc54)[C@H](O)[C@@H]3O)c2cc1C,"Probable ATP-dependent RNA helicase DDX6 (Homo sapiens, UniProt P26196)",binding,,,lysate,Kd,77 nM
